{"source": "paper PMC7408314", "about": "(Inorganic chemistry, 2020)", "key": {"[1]": {"details": "[L] = 10 μM, [M] = 1 μM, pH = 7.4; cited from earlier work"}, "[2]": {"target": "PSMA on PC3-PIP (PSMA+) cells (Homo sapiens, UniProt Q04609)", "sequence (Q04609 whole entry)": "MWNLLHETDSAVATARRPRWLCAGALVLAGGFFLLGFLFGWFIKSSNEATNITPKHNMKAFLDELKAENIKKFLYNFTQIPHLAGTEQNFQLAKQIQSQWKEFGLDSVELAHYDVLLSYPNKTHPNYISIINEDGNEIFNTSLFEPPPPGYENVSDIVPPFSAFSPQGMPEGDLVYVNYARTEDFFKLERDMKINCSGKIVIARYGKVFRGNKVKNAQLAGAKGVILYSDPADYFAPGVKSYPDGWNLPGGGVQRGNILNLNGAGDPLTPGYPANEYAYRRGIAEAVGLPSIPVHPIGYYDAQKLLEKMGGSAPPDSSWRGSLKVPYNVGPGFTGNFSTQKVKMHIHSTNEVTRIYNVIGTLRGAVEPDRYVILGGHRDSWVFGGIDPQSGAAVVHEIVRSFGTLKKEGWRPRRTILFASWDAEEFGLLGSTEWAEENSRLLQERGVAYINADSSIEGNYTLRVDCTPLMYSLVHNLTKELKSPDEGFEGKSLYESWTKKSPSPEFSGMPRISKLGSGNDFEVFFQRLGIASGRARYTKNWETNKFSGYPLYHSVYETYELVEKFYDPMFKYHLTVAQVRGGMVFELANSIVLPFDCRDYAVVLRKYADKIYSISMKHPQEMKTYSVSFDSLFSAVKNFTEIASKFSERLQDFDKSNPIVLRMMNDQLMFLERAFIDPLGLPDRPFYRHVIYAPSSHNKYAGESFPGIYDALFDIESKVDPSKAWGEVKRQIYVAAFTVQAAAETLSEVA", "assay": "Receptor saturation binding assay on prostate cancer cells", "details": "2 h incubation"}, "[3]": {"assay": "In vitro mouse serum challenge", "format": "in vitro ADME", "details": "37 °C, at least six half-lives of scandium-44 (24 h)", "procedure,_shortened": "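Scandium-44-labelled complex (free chelator or its PSMA-617 conjugate, labelled at ambient temperature in 0.5 M NH₄OAc) mixed with an equal volume of mouse serum and held at 37 °C. Aliquots taken at 0.5, 4, 8 and 24 h, run on iTLC-SA in 0.4 M sodium citrate pH 4.5 beside free ⁴⁴Sc-in-serum control. Intact fraction calculated from baseline versus solvent-front peak areas.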"}, "[4]": {"system": "PC3-PIP (PSMA+) and PC3-Flu (PSMA−) tumor-bearing nude mice", "details": "7.4 vs 74 GBq/μmol"}, "[5]": {"assay": "in vivo", "details": "male, nude, mouse, tumor (PSMA+, PC3-PIP), intravenous, total radioactivity, tumor retention"}, "[6]": {"details": "protonated tertiary amine in the pyridyl backbone; cited from earlier work"}, "[7]": {"details": "cited from earlier work"}, "[8]": {"details": "cited from earlier work", "remark": "listed apart in the source"}, "[9]": {"details": "cited from earlier work", "remark": "listed apart in the source"}}, "data": [{"smiles": "O=C(O)CN1CCN(CC(=O)O)CCN(CC(=O)O)CCN(CC(=O)O)CC1", "note": "[DOTA, 1,4,7,10-tetraazacyclododecane-1,4,7,10-tetraacetic acid]", "values": [{"measurement": "pSc (pM), −log [M]free", "setting": "[1]", "value": 23.9}]}, {"smiles": "O=C(O)CC[C@H](NC(=O)N[C@@H](CCCCNC(=O)[C@H](Cc1ccc2ccccc2c1)NC(=O)[C@H]1CC[C@H](CNC(=O)CCCCCCOc2cc(CN(CC(=O)O)Cc3cccc(C(=O)O)n3)nc(CN(CC(=O)O)Cc3cccc(C(=O)O)n3)c2)CC1)C(=O)O)C(=O)O", "note": "[H4pypa-C7-PSMA617]", "values": [{"measurement": "Bmax", "setting": "[2]", "value": "7.84 ± 0.37", "unit": "fmol/mg"}]}, {"smiles": "O=C(O)CC[C@H](NC(=O)N[C@@H](CCCCNC(=O)[C@H](Cc1ccc2ccccc2c1)NC(=O)[C@H]1CC[C@H](CNC(=O)CCCCCCOc2cc(CN(CC(=O)O)Cc3cccc(C(=O)O)n3)nc(CN(CC(=O)O)Cc3cccc(C(=O)O)n3)c2)CC1)C(=O)O)C(=O)O", "note": "[[^44Sc][Sc(pypa-C7-PSMA617)], metal not drawn]", "values": [{"measurement": "transchelation in mouse serum", "setting": "[3]", "value": "< 1", "unit": "%"}, {"measurement": "effect of lower apparent molar activity on kidney accumulation", "setting": "[4]", "value": "brought down the kidney accumulation by more than half"}, {"measurement": "tissue uptake", "setting": "[5]; after about four half-lives of scandium-44, 7.4 GBq/μmol", "value": "14.9 ± 1.7", "unit": "%ID/g"}, {"measurement": "tissue uptake", "setting": "[5]; after about four half-lives of scandium-44, 74 GBq/μmol", "value": "20 ± 0.6", "unit": "%ID/g"}]}, {"smiles": "O=C(O)CN(Cc1cccc(CN(CC(=O)O)Cc2cccc(C(=O)O)n2)n1)Cc1cccc(C(=O)O)n1", "note": "[H4pypa]", "values": [{"measurement": "highest pKa", "setting": "[6]", "value": 7.78}, {"measurement": "complex stability pM with In^3+", "setting": "[7]", "value": 30.5}, {"measurement": "complex stability pM with Lu^3+", "setting": "[8]", "value": 22.6}, {"measurement": "complex stability pM with La^3+", "setting": "[9]", "value": 19.9}]}, {"smiles": "CC1(N(CC(=O)O)CC(=O)O)CN(CC(=O)O)CCN(CC(=O)O)C1", "note": "[AAZTA, 6-[bis(hydroxycarbonyl-methyl)amino]-1,4-bis-(hydroxycarbonylmethyl)-6-methylperhydro-1,4-diaze-pine]", "values": [{"measurement": "pSc (pM), −log [M]free", "setting": "[1]", "value": 24.7}]}]}
